pIC50: −log10 of the molar value.
Assays:
[1] = Inhibition of Platelet activating factor (PAF)- induced platelet aggregation in rabbit platelet rich plasma (PRP); assay type: functional
[2] = target: Platelet-activating factor receptor (Mus musculus) (UniProt Q62035); test: Antagonism of Platelet activating factor (PAF) activity in mice after oral administration, assayed by PAF-induced death; assay type: functional, organism-based
Summary of the method: (§1)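 Mice dosed with test agent intravenously or orally, then injected with a lethal dose of PAF. Protection from PAF-induced death was scored. ED50 was taken as the dose that reduced mortality by 50%. Oral testing used the same method as intravenous testing.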

[3] = target: Platelet-activating factor receptor (Mus musculus) (UniProt Q62035); test: Antagonism of Platelet activating factor (PAF)in mice after Intravenous administration, assayed by PAF-induced death; assay type: functional, organism-based; summary of the method: as §1
[4] = target: T1, Thromboxane-A synthase (Rattus norvegicus) (UniProt P49430); test: Thromboxane synthase inhibitor (TxSI) activity assessed by ex vivo inhibition of serum TXB2 production in rat after Intravenous administration; assay type: functional, organism-based
T1 sequence (whole entry): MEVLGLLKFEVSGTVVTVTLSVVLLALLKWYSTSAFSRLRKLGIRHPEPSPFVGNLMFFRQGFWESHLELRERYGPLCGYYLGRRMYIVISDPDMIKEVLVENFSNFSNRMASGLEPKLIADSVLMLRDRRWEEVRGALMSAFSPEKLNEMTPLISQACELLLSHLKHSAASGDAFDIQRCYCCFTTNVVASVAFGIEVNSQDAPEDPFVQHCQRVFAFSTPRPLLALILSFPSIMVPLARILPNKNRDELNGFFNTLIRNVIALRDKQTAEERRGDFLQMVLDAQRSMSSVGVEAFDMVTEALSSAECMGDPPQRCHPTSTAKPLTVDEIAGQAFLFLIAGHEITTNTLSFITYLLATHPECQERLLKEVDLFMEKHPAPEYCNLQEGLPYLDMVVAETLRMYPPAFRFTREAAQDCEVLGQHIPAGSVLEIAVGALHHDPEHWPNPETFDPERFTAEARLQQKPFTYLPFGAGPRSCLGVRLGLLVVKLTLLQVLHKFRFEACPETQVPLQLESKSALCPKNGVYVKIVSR
Summary of the method: (§2)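 Rats dosed intravenously or orally. Blood was then taken, and serum TxB2 production was measured ex vivo. Values are reported as ED50 doses in mg/kg. Oral testing used the same method as intravenous testing.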

Thromboxane-A synthase = target: T2, Thromboxane-A synthase (Homo sapiens, UniProt P24557); test: In vitro inhibition of thromboxane synthase (TXA2) in human platelet microsomes [reduced formation of TXB2 from prostaglandin H2(PGH2)]; assay type: functional, Microsome; details: for pIC50: read-out: IC50
T2 sequence (P24557 whole entry): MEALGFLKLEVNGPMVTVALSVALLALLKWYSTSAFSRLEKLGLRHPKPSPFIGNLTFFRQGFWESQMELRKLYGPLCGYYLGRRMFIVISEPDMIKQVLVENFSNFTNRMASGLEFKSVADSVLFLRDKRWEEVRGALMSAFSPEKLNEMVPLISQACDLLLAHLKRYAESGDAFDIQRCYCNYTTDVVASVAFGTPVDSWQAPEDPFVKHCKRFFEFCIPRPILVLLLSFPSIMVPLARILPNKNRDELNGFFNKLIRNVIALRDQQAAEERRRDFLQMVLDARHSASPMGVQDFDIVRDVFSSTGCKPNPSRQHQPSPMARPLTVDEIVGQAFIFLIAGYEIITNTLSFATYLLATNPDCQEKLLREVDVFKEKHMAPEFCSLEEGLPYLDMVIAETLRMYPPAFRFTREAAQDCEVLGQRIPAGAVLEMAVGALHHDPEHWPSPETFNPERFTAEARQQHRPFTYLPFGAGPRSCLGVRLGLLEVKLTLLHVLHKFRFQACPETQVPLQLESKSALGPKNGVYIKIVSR

[5] = target: T1, Thromboxane-A synthase (Rattus norvegicus); test: Thromboxane synthase inhibitor (TxSI) activity was assessed by ex vivo inhibition of serum TXB2 production in rat after oral administration; assay type: functional, organism-based; summary of the method: as §2

Sequence of Platelet-activating factor receptor (Mus musculus) (Q62035 whole entry): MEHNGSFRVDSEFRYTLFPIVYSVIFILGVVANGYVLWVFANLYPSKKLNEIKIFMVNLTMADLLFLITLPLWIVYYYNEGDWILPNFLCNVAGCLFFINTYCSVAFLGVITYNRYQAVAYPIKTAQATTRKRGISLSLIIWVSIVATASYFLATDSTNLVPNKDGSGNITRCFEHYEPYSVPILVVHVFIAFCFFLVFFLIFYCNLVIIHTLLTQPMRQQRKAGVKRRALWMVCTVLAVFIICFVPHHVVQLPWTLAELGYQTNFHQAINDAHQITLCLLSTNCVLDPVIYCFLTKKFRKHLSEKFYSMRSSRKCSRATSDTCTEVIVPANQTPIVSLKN

| Compound | pIC50 [1] | ED50 [2] [mg/kg] | ED50 [3] [mg/kg] | ED50 [4] [mg/kg] | pIC50 (Thromboxane-A synthase) | ED50 [5] [mg/kg] | IC50 (Thromboxane-A synthase) |
| --- | --- | --- | --- | --- | --- | --- | --- |
| CCOC(=O)CCCCO/N=C(\c1ccc(C(=O)N2CCc3c(sc4c3C(c3ccccc3Cl)=NC(C)c3nnc(C)n3-4)C2)cc1)c1cccnc1 (centres undefined) | 7.00 | 0.5 | 0.2 | > 1 | – | – | – |
| CCOC(=O)CCCCO/N=C(\c1ccc(COCC(=O)N2CCc3c(sc4c3C(c3ccccc3Cl)=NC(C)c3nnc(C)n3-4)C2)cc1)c1cccnc1 (centres undefined) | 7.22 | > 10 | 4.2 | > 1 | 7.24 | – | – |
| CCOC(=O)CCCCO/N=C(/c1cccnc1)c1cccc(CCCCN2CCc3c(sc4c3C(c3ccccc3Cl)=NC(C)c3nnc(C)n3-4)C2)c1 (centres undefined) | 7.27 | > 10 | 0.38 | 0.53 | 7.68 | 6.9 | – |
| Cc1nnc2n1-c1sc3c(c1C(c1ccccc1Cl)=NC2C)CCNC3 (centres undefined) | 6.61 | – | > 5 | – | < 6.00 | – | – |
| CCOC(=O)CCCC/C=C(/c1cccnc1)c1cccc(CN2CCc3c(sc4c3C(c3ccccc3Cl)=NC(C)c3nnc(C)n3-4)C2)c1 (centres undefined) | 7.41 | > 10 | 0.6 | 0.71 | 7.17 | 3.2 | – |
| CCOC(=O)CCCCO/N=C(/c1cccnc1)c1ccccc1C(=O)N1CCc2c(sc3c2C(c2ccccc2Cl)=NC(C)c2nnc(C)n2-3)C1 (centres undefined) | 6.70 | > 10 | 2.4 | > 1 | < 6.00 | – | – |
| CCCNC(=O)CCCCO/N=C(/c1cccnc1)c1cccc(CN2CCc3c(sc4c3C(c3ccccc3Cl)=NC(C)c3nnc(C)n3-4)C2)c1 (centres undefined) | 7.15 | > 10 | 0.54 | > 1 | 6.27 | – | – |
| CCOC(=O)CCCCO/N=C(\c1ccc(CC(=O)N2CCc3c(sc4c3C(c3ccccc3Cl)=NC(C)c3nnc(C)n3-4)C2)cc1)c1cccnc1 (centres undefined) | 7.07 | > 10 | 4.2 | > 1 | 7.16 | – | – |
| CCOC(=O)CCCCO/N=C(/c1cccnc1)c1cccc(CCCC(=O)N2CCc3c(sc4c3C(c3ccccc3Cl)=NC(C)c3nnc(C)n3-4)C2)c1 (centres undefined) | 7.41 | > 10 | 1.05 | > 1 | 7.39 | – | – |
| CCOC(=O)CCCC/C=C(\c1ccc(CN2CCc3c(sc4c3C(c3ccccc3Cl)=NC(C)c3nnc(C)n3-4)C2)cc1)c1cccnc1 (centres undefined) | 7.49 | 1.6 | 0.55 | 1 | 7.14 | 5.2 | – |
| Cc1nnc2n1-c1sc3c(c1C(c1ccccc1Cl)=NC2C)CCN(Cc1cccc(/C(=N\OCCCCC(=O)OCCCc2cccnc2)c2cccnc2)c1)C3 (centres undefined) | 7.19 | > 10 | 0.54 | > 1 | < 6.00 | – | – |
| Cc1nnc2n1-c1sc3c(c1C(c1ccccc1Cl)=NC2C)CCN(Cc1cccc(/C(=N\OCCCCC(=O)O)c2cccnc2)c1)C3 (centres undefined) | 6.01 | > 10 | 0.47 | 1 | 7.62 | 10 | – |
| CCOC(=O)CCCCO/N=C(\c1ccc(CN2CCc3c(sc4c3C(c3ccccc3Cl)=NC(C)c3nnc(C)n3-4)C2)cc1)c1cccnc1 (centres undefined) | 7.34 | > 10 | 1.35 | 1 | 7.10 | > 10 | – |
| CCOC(=O)CCCCO/N=C(/c1cccnc1)c1cccc(C(=O)N2CCc3c(sc4c3C(c3ccccc3Cl)=NC(C)c3nnc(C)n3-4)C2)c1 (centres undefined) | 7.22 | 2.3 | 0.47 | > 1 | – | – | – |
| CCOC(=O)CCCCO/N=C(/c1cccnc1)c1cccc(CN2CCc3c(sc4c3C(c3ccccc3Cl)=NC(C)c3nnc(C)n3-4)C2)c1 (centres undefined) | 7.33 | > 10 | 0.2 | 0.1 | 7.23 | > 10 | – |
| Cc1nnc2n1-c1sc3c(c1C(c1ccccc1Cl)=NC2C)CCN(Cc1cccc(/C(=N\OCCCCC(=O)OCc2ccccc2)c2cccnc2)c1)C3 (centres undefined) | 7.01 | > 10 | 0.54 | > 1 | 6.33 | – | – |
| CCOC(=O)C1=C(c2ccc(-n3c(C)nc4cnccc43)cc2)NC(C)=C(C(=O)Nc2ccccn2)C1c1ccccc1Cl (centres undefined) | – | 1.55 | 0.1 | – | – | – | Not Active |
| CCOC(=O)CCCCO/N=C(\c1ccccc1)c1cccnc1 | – | – | – | 0.01 | 9.00 | > 0.1 | – |
| CCOC(=O)CCCCO/N=C(/c1cccnc1)c1cccc(CN2CCc3c(sc4c3C(c3ccccc3Cl)=NCc3nnc(C)n3-4)C2)c1 | 6.70 | > 10 | 0.8 | 0.1 | 7.19 | > 10 | – |
| O=C(O)/C=C/c1ccc(Cn2ccnc2)cc1 | – | – | – | 0.02 | – | 0.1 | – |
| O=C(O)CCCC/C=C(/c1ccccc1)c1cccnc1 | – | – | – | 0.01 | – | 0.05 | – |
| Cc1nnc2n1-c1sc3c(c1C(c1ccccc1Cl)=NC2C)CCN(Cc1cccc(/C(=N\OCCCCC(=O)OCCN2CCOCC2)c2cccnc2)c1)C3 (centres undefined) | 7.09 | > 10 | 0.54 | 0.77 | 6.82 | 8.9 | – |

From ChEMBL document CHEMBL1135874, “Novel agents combining platelet activating factor (PAF) receptor antagonist with thromboxane synthase inhibitor (TxSI)” (Bioorg Med Chem Lett, 2002)
